In paper PMC7111275 (European Journal of Medicinal Chemistry, 2013):

Legend:
Hel cells = details: at 100 μM, Hel cell cultures
[1] = system: PBMC, human lymphoblastoid CEM and Vero cells; test: Cytotoxicity testing in PBMC, CEM and Vero cells; format: cell-based; details: at 100 μM
HIV = test: Anti-HIV activity in cellular assay; format: cell-based; details: Human immunodeficiency virus 1, read-out: Anti-HIV activity EC90
[2] = system: hepatitis C virus (HCV) replicon in Huh 7 cells; test: Subgenomic HCV replicon system in Huh 7 cells; format: cell-based; details: 10 μM
Summary of the method: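 Huh 7 Clone B cells carrying subgenomic HCV replicon RNA were seeded at 3000 cells/well and given test compound at 10 μM in triplicate immediately after seeding. After 5 days at 37 °C in 5% CO2, total RNA was extracted. Replicon RNA was measured against an rRNA internal control by one-step multiplex real-time RT-PCR. ΔCt was taken versus the no-drug control, where ΔCt 3.3 = 1-log reduction; rRNA ΔCt gave cytotoxicity. 2′-C-Me-C at 10 μM served as the control.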

Q: How did the “Cytotoxicity (in words)” value (Hel cells) turn out when `CC(C)(C)C(=O)OCOP(=O)(C/C=C/Cn1cc(CO)nn1)OCOC(=O)C(C)(C)C` [Compound 31, (E)-1-(4′-Bis(POM)-phosphinylbut-2′-enyl)-4-(hydroxymethyl)-1,2,3-triazole] was run?
A: no observed cytotoxicity

Q: How did the “Cytotoxicity (in words)” value [1] turn out when `CC(C)(C)C(=O)OCOP(=O)(C/C=C/Cn1ccc(N)nc1=O)OCOC(=O)C(C)(C)C` [Compound 8a, (E)-N^1-(4′-Bis(POM)phosphinyl-2′-butenyl)-cytosine] was run?
A: without significant cytotoxicity

Q: What about the EC90 (HIV) of the same molecule?
A: > 100 µM

Q: And the “Anti-HCV activity (in words)” value [2]?
A: pronounced anti-HCV activity

Q: Which “Cytotoxicity (in words)” value [1] does the source give for `CC(C)(C)C(=O)OCOP(=O)(C/C=C/Cn1cc(C(=O)O)nn1)OCOC(=O)C(C)(C)C` [Compound 24, (E)-1-(4′-Bis(POM)-phosphinylbut-2′-enyl)-4-(carboxylic acid)-1,2,3-triazole] here?
A: without significant cytotoxicity

Q: And the “Anti-HCV activity (in words)” value [2]?
A: pronounced anti-HCV activity

Q: `COC(=O)c1nccn(C/C=C/CP(=O)(OCOC(=O)C(C)(C)C)OCOC(=O)C(C)(C)C)c1=O` [Compound 13, (E)-N^1-(4′-Bis(POM)-phosphinylbut-2′-enyl)-3-oxo-pyrazine-2-methylester] was tested. Which “Cytotoxicity (in words)” value [1] did it give?
A: without significant cytotoxicity

Q: And the “Anti-HCV activity (in words)” value [2]?
A: pronounced anti-HCV activity

Q: `CC(C)(C)C(=O)OCOP(=O)(C/C=C/Cn1ccnc(C(N)=O)c1=O)OCOC(=O)C(C)(C)C` [Compound 14, (E)-N^1-(4′-Bis(POM)-phosphinylbut-2′-enyl)-3-oxo-pyrazine-2-carboxamide] was tested. Which “Cytotoxicity (in words)” value [1] did it give?
A: without significant cytotoxicity

Q: What about the “Anti-HCV activity (in words)” value [2] of the same molecule?
A: pronounced anti-HCV activity
